From ChEMBL document CHEMBL1926588, “Sulfur and selenium derivatives of quinazoline and pyrido[2,3-d]pyrimidine: synthesis and study of their potential cytotoxic activity in vitro” (Eur J Med Chem, 2012) come the findings set out here.

For one data set, the system named is CCRF-CEM. Briefly: Cytotoxicity against human CCRF-CEM cells after 72 hrs by MTT assay. Format: functional. The settings on record: for CC50: read-out: LC50 (the source's name). Summed up:
(§1)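 MTT read-out after 72 h exposure at 37 °C in humidified 5% CO2, with five concentrations between 0.01 and 100. GI50 is 50% growth reduction versus untreated controls, TGI is complete growth inhibition, and LC50 is the concentration killing 50% of cells. Minimum three independent experiments.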
A general note: Tetrazolium dyes change colour on reduction, which living cells bring about.

For another data set, the system named is HT-29. Put plainly: Cytotoxicity against human HT-29 cells after 72 hrs by MTT assay. It is filed as functional. The settings on record: HT-29, 72 h; for CC50: read-out: LC50 (the source's name). Summed up: as §1
The nature of data set [1]: Cytotoxicity against human BEAS2B cells after 72 hrs by MTT assay. It is filed as cell-based, BEAS-2B. The note with it: for GI50 at 72 h: BEAS2B cells; for LC50 / TGI: beas-2b, 72 h. An outline of the steps:
as §1

Data set [2] can be described thus: Cytotoxicity against human 184B5 cells after 72 hrs by MTT assay. It is filed as cell-based. The settings on record: for GI50 at 72 h: 184B5 cells; for LC50 / TGI: 184b5, 72 h. An outline of the steps:
as §1

For the next data set, the system named is MCF7. Briefly: Cytotoxicity against human MCF7 cells after 72 hrs by MTT assay. It is filed as functional. The note with it: MCF7, 72 h. An outline of the steps:
as §1

The nature of data set [3]: Cytotoxicity against human HTB-54 cells after 72 hrs by MTT assay. Format: functional. The note with it: HTB-54, 72 h; for CC50: read-out: LC50 (the source's name). Summed up:
as §1

SMILES strings stand for the structures. Bounds are passed on as bounds.

What is called GI50 is the concentration at which growth is held to half of that of the control. High values mean lower sensitivity of the cells, low ones greater sensitivity of the cells. Broadly, the TGI is the concentration at which net growth stops. A high value points to less potent growth arrest. By LC50 is commonly meant the concentration that kills 50% of the test population. Low values mean a more lethal substance, high ones a less lethal substance. As for `CCCCC[Se]c1nc(N)c2ccccc2n1`, the 50% growth inhibitory concentration (GI50) stood at 34.8 µM with CCRF-CEM, 40.3 µM in the data set on HT-29, 28.6 µM in the data set on MCF7 and 34.6 µM in data set [3]. Further, the total growth inhibition concentration (TGI) was 68 µM with CCRF-CEM; over 100 µM with HT-29; over 100 µM in data set [1]; 43.6 µM in data set [2]; 59.5 µM with MCF7; 84 µM in data set [3]. In addition, the CC50 (in the data set with CCRF-CEM; in the data set with HT-29; in data set [3]) was over 100 µM each time. For the same compound, the concentration for 50% growth inhibition (GI50) at 72 h in data set [1] is 52.2 µM; in data set [2] it was 15.3 µM. Besides, the LC50 in data set [1] was over 100 µM; in data set [2] it was 71.85 µM; in the data set with MCF7, 90.4 µM.
On to `CSc1nc(NCc2ccccc2)c2cccnc2n1`, for which the concentration for 50% growth inhibition (GI50) in the data set with CCRF-CEM came out at 56.3 µM; in the data set with HT-29, 87.1 µM; with MCF7, 39.4 µM; in data set [3], 5.08 µM. The TGI in the data set on CCRF-CEM is 98.5 µM; in the data set on HT-29, over 100 µM; in data set [1] it was 61.7 µM; in data set [2] it was over 100 µM; in the data set on MCF7, over 100 µM; in data set [3] it was 51.6 µM. The CC50 (in the data set with CCRF-CEM; in the data set on HT-29; in data set [3]) was over 100 µM each time. The 50% growth inhibitory concentration (GI50) at 72 h in data set [1] is 25.9 µM; in data set [2], 49 µM. The LC50 in data set [1] is 97.51 µM; in data set [2], over 100 µM; in the data set with MCF7 it was over 100 µM.
Consider `C[Se]c1nc(N)c2cccnc2n1`, for which the GI50 turned out to be 68.4 µM in the data set on CCRF-CEM, 44.1 µM in the data set with HT-29, 43 µM in the data set on MCF7 and 78.2 µM in data set [3]. Moreover, the TGI in the data set with CCRF-CEM was over 100 µM; in the data set on HT-29 it was 77.3 µM; in data set [1] it was 90.81 µM; in data set [2], 87.15 µM; in the data set with MCF7 it was over 100 µM; in data set [3], over 100 µM. For the same compound, the CC50 (in the data set on CCRF-CEM; with HT-29; in data set [3]) was over 100 µM in each case. In addition, the GI50 at 72 h in data set [1] worked out at 39.7 µM; in data set [2], 45.5 µM. Further, the LC50 (in data set [1]; in data set [2]; with MCF7) was over 100 µM in each case.
Consider `CSc1ccc(CNc2nc(SC)nc3ccccc23)cc1`, for which the GI50 in the data set with CCRF-CEM is over 100 µM; with HT-29, 34.7 µM; in the data set on MCF7, 47.3 µM; in data set [3] it was 7.22 µM. Also, the TGI with CCRF-CEM was over 100 µM; with HT-29 it was over 100 µM; in data set [1], 59.11 µM; in data set [2] it was over 100 µM; in the data set with MCF7, over 100 µM; in data set [3] it was 44.5 µM. The CC50 in the data set on CCRF-CEM was over 100 µM; in the data set with HT-29, over 100 µM; in data set [3], 89.1 µM. Also, the values for the concentration for 50% growth inhibition (GI50) at 72 h in data set [1] and in data set [2] were 22.7 µM and 22 µM, respectively. Besides, the LC50 in data set [1] is 95.93 µM; in data set [2], over 100 µM; in the data set with MCF7, over 100 µM.
As for `Nc1nc([SeH])nc2ncccc12`, the GI50 was 30.9 µM in the data set with CCRF-CEM, 36.3 µM in the data set with HT-29, 37.3 µM in the data set on MCF7 and 44.3 µM in data set [3]. Besides, the TGI in the data set with CCRF-CEM is 61.5 µM; in the data set on HT-29, 89.6 µM; in data set [1], 87.73 µM; in data set [2], 31.05 µM; in the data set on MCF7, over 100 µM; in data set [3] it was 96.6 µM. In addition, the CC50 with CCRF-CEM is 92.1 µM; with HT-29, over 100 µM; in data set [3] it was over 100 µM. The results for the concentration for 50% growth inhibition (GI50) at 72 h in data set [1] and in data set [2] were 5.89 µM and 5.2 µM, respectively. For the same compound, the results for the LC50 (in data set [1]; in data set [2]; with MCF7) were over 100 µM, 74.98 µM and over 100 µM, respectively.
Take `CSc1nc(NCCCCCO)c2ccccc2n1`: the GI50 with CCRF-CEM is over 100 µM; in the data set with HT-29, over 100 µM; in the data set on MCF7 it was 62 µM; in data set [3] it was 31.4 µM. Besides, the TGI was over 100 µM with CCRF-CEM; over 100 µM in the data set on HT-29; 99.35 µM in data set [1]; over 100 µM in data set [2]; over 100 µM with MCF7; 71.4 µM in data set [3]. The CC50 (in the data set on CCRF-CEM; in the data set with HT-29; in data set [3]) was over 100 µM throughout. The 50% growth inhibitory concentration (GI50) at 72 h in data set [1] was found to be 39.3 µM; in data set [2] it was 49.9 µM. Also, the LC50 (in data set [1]; in data set [2]; in the data set with MCF7) was over 100 µM throughout.
Regarding `CSc1nc(NCc2ccc([Se]C)cc2)c2ccccc2n1`, the GI50 with CCRF-CEM is 63.3 µM; with HT-29 it was over 100 µM; in the data set with MCF7 it was 36.4 µM; in data set [3], 57 µM. Moreover, the TGI (with CCRF-CEM; in the data set on HT-29; in data set [1]; in data set [2]; with MCF7; in data set [3]) was over 100 µM each time. In addition, the CC50 (in the data set with CCRF-CEM; with HT-29; in data set [3]) was over 100 µM in each case. Also, the concentration for 50% growth inhibition (GI50) at 72 h is 73.5 µM in data set [1] and 70.3 µM in data set [2]. Besides, the LC50 (in data set [1]; in data set [2]; in the data set on MCF7) was over 100 µM each time.
With `COc1ccc(CNc2nc(SC)nc3ncccc23)cc1`, the GI50 in the data set on CCRF-CEM was over 100 µM; in the data set with HT-29 it was over 100 µM; in the data set on MCF7, 48.1 µM; in data set [3] it was over 100 µM. The TGI is over 100 µM with CCRF-CEM; over 100 µM in the data set with HT-29; over 100 µM in data set [1]; 69.77 µM in data set [2]; over 100 µM in the data set with MCF7; over 100 µM in data set [3]. For the same compound, the CC50 (with CCRF-CEM; in the data set on HT-29; in data set [3]) was over 100 µM each time. In addition, the GI50 at 72 h came out at 58.5 µM in data set [1] and 34.2 µM in data set [2]. The median lethal concentration (LC50) (in data set [1]; in data set [2]; with MCF7) was over 100 µM each time.
`Nc1nc([SeH])nc2ccccc12`: the GI50 was 25.7 µM in the data set on CCRF-CEM, 52.2 µM with HT-29, 0.15 µM with MCF7 and 0.04 µM in data set [3]. In addition, the TGI is 52.4 µM in the data set on CCRF-CEM; over 100 µM in the data set on HT-29; over 100 µM in data set [1]; 36.65 µM in data set [2]; over 100 µM in the data set on MCF7; 3.63 µM in data set [3]. The values for the CC50 (with CCRF-CEM; in the data set on HT-29; in data set [3]) were 79.1 µM, over 100 µM and over 100 µM, respectively. The 50% growth inhibitory concentration (GI50) at 72 h in data set [1] was 0.08 µM; in data set [2] it was 0.69 µM. The LC50 in data set [1] is over 100 µM; in data set [2] it was 80.37 µM; in the data set with MCF7, over 100 µM.
